Laboratory results from ChEMBL document CHEMBL2321840, “Synthesis and structure-activity relationships of indazole arylsulfonamides as allosteric CC-chemokine receptor 4 (CCR4) antagonists” (J Med Chem, 2013).
Converted amounts (≈) assume the structure as drawn.

Columns and labels:
[1] = Plasma protein binding in Beagle dog by equilibrium dialysis technique; format: ADME, cell-free, Canis lupus familiaris; conditions: read-out: PPB
How it was run: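 Rapid equilibrium dialysis in CD rat, beagle dog or human plasma, with compound at a nominal 1 μg/mL; n = 3.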

[2] = biological target: Acetylcholine receptor subunit alpha (Homo sapiens) (UniProt P02708); experiment: Antagonist activity at nAChR alpha1 (unknown origin) by [35S]GTPgammaS binding assay; format: functional
Chain of Acetylcholine receptor subunit alpha (Homo sapiens) (P02708 whole entry): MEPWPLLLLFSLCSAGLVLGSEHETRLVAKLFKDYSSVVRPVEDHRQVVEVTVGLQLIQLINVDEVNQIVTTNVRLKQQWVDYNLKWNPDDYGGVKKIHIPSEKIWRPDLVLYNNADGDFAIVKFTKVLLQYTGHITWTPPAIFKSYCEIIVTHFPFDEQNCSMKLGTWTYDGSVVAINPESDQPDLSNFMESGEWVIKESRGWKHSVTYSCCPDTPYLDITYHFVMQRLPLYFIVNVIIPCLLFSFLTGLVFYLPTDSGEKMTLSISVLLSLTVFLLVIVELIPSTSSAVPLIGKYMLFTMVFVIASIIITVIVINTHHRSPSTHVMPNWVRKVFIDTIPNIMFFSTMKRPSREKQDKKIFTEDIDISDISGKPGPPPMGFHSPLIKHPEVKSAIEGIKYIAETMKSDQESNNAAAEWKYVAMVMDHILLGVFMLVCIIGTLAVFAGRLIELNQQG

[3] = biological target: C-X-C chemokine receptor type 4 (Homo sapiens, UniProt P61073); experiment: Antagonist activity at CXCR4 receptor (unknown origin) by [35S]GTPgammaS binding assay; format: functional
Chain of C-X-C chemokine receptor type 4 (P61073 whole entry): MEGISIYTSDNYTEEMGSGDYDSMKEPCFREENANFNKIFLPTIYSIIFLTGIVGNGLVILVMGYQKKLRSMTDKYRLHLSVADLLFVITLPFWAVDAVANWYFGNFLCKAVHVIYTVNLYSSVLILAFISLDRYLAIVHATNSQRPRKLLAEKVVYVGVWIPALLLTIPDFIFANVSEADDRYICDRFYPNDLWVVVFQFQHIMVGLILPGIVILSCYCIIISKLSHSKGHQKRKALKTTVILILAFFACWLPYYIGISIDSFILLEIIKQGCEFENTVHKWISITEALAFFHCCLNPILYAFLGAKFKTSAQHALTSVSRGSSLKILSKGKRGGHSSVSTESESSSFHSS

Oryctolagus cuniculus = organism: Oryctolagus cuniculus; experiment: Cardiotoxicity in rabbit assessed as liability for torsadogenic arrhythmia; format: toxicity
[4] = biological target: T1, C-C chemokine receptor type 4 (Homo sapiens, UniProt P51679); experiment: Antagonist activity at human recombinant CCR4 receptor expressed in CHO cell membranes by [35S]GTPgammaS binding assay; format: functional
T1 sequence (P51679 whole entry): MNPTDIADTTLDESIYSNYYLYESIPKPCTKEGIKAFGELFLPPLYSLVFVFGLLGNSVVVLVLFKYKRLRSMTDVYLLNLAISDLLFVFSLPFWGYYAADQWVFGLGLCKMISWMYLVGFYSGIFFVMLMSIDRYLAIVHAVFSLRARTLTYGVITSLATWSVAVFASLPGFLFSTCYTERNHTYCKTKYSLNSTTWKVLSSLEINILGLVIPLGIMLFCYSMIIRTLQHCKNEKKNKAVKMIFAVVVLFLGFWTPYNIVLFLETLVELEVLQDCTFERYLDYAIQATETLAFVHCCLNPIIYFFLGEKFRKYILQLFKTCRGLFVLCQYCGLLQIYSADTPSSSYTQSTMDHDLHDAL

[5] = Chemical stability of the compound in PBS using MeOH at pH 7.4 by NMR analysis; format: physicochemical; conditions: buffer
[6] = Equilibrium solubility of the compound in fasted-state simulated intestinal fluid at pH 6.5 after 24 hrs by HPLC analysis; format: physicochemical
How it was run: (§1)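 Solid compound was equilibrated 24 h in the stated medium: water, SGF pH 1.6, FeSSIF pH 6.5, FaSSIF pH 6.5 or saline. Dissolved compound was quantified by HPLC.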

[7] = Stability of the compound in solid state at 40 to 50 degC 75 % relative humidity after 1 month by NMR analysis; conditions: 730.5 h
[8] = biological target: T2, Solute carrier organic anion transporter family member 1B1 (Homo sapiens, UniProt Q9Y6L6); experiment: Antagonist activity at OATP1B1 (unknown origin) by [35S]GTPgammaS binding assay; format: functional
T2 sequence (Q9Y6L6 whole entry): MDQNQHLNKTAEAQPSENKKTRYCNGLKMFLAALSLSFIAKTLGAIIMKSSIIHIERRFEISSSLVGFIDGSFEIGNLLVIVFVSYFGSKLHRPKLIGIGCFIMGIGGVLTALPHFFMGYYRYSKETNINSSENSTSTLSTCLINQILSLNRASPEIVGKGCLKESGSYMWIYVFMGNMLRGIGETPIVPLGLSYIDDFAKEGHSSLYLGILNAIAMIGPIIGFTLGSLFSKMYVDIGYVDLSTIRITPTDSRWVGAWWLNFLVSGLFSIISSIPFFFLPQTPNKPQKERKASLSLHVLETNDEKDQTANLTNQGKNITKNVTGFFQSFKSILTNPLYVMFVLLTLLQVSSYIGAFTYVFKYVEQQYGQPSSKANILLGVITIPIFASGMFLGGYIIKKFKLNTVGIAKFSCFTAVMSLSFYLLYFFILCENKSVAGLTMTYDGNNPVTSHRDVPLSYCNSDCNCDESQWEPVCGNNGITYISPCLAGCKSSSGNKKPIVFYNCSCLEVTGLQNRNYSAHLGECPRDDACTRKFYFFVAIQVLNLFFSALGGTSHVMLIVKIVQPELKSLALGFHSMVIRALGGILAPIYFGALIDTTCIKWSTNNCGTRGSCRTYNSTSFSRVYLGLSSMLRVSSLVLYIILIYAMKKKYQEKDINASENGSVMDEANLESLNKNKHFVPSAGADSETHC

[9] = biological target: T3, C-C chemokine receptor type 10 (Homo sapiens, UniProt P46092); experiment: Antagonist activity at CCR10 receptor (unknown origin) by [35S]GTPgammaS binding assay; format: functional
T3 sequence (P46092 whole entry): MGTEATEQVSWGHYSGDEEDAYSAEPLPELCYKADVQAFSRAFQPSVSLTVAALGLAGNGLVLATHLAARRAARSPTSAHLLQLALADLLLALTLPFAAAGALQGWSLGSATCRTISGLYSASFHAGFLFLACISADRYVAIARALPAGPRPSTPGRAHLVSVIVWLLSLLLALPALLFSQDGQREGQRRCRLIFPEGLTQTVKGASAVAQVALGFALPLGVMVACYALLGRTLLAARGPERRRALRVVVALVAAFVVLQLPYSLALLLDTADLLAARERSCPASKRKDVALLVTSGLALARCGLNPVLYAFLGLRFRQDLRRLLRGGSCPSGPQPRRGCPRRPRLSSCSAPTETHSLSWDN

HepG2 = experiment: Cytotoxicity in human HepG2 cells assessed as effect on mitochondria; format: cell-based
[10] = Equilibrium solubility of the compound in fed-state simulated intestinal fluid at pH 6.5 after 24 hrs by HPLC analysis; format: physicochemical; how it was run: as §1
Salmonella typhimurium = experiment: Genotoxicity in Salmonella typhimurium by Ames test; format: toxicity, organism-based; conditions: salmonella enterica subsp. enterica serovar typhimurium
[11] = Equilibrium solubility of the compound in simulated gastric fluid at pH 1.6 after 24 hrs by HPLC analysis; format: physicochemical; how it was run: as §1
[12] = Oral bioavailability in Beagle dog at 1 mg/kg; format: ADME, organism-based, Canis lupus familiaris; conditions: in vivo
[13] = Kinetic solubility of the compound in PBS using DMSO at pH 7.4 by NMR analysis; format: physicochemical; conditions: read-out: Kinetic_solubility
[14] = biological target: T4, C-X-C chemokine receptor type 3 (Homo sapiens, UniProt P49682); experiment: Antagonist activity at CXCR3 receptor (unknown origin) by [35S]GTPgammaS binding assay; format: functional
T4 sequence (P49682 whole entry): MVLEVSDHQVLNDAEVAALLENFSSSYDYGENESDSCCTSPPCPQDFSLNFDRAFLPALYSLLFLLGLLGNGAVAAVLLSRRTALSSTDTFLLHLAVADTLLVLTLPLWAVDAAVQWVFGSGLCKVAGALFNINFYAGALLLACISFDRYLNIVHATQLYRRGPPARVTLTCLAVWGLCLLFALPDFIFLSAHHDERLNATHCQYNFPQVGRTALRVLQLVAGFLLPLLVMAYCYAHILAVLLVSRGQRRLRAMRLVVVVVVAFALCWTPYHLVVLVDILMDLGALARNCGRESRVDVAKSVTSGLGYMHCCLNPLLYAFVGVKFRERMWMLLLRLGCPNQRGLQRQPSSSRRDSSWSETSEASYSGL

- fraction unbound [1]: ≤ 0.01
- pXC50 [2]: 5.1
- IC50 [3]: > 10000 nM
- IC50 [4]: 39.8 nM
- Stability [5]: Unstable
- solubility thermodynamic at 24 h [6]: 10 µg/mL (≈ 18.2 µM)
- Stability [7]: Stable
- IC50 [8]: 398 nM
- IC50 [9]: > 10000 nM
- solubility thermodynamic at 24 h [10]: 23 µg/mL (≈ 41.9 µM)
- solubility thermodynamic at 24 h [11]: 1 µg/mL (≈ 1.82 µM)
- bioavailability [12]: 97%
- solubility kinetic [13]: 270 µg/mL (≈ 492 µM)
- IC50 [14]: > 10000 nM
SMILES: COc1cccc2c1c(NS(=O)(=O)c1ccc(Cl)s1)nn2Cc1cccc(CNC(=O)C(C)(C)O)c1
- Activity (Oryctolagus cuniculus): Non-toxic
- Activity (HepG2): Non-toxic
- Activity (Salmonella typhimurium): Non-toxic
